For 20 compounds, IC50 results are on record in ChEMBL document CHEMBL1150314, “Design and synthesis of N-alkyl oxindolylidene acetic acids as a new class of potent Cdc25A inhibitors” (Bioorg Med Chem Lett, 2008).

This assay concerns the target T1, M-phase inducer phosphatase 1 (Homo sapiens, UniProt P30304).
T1 sequence (P30304 whole entry): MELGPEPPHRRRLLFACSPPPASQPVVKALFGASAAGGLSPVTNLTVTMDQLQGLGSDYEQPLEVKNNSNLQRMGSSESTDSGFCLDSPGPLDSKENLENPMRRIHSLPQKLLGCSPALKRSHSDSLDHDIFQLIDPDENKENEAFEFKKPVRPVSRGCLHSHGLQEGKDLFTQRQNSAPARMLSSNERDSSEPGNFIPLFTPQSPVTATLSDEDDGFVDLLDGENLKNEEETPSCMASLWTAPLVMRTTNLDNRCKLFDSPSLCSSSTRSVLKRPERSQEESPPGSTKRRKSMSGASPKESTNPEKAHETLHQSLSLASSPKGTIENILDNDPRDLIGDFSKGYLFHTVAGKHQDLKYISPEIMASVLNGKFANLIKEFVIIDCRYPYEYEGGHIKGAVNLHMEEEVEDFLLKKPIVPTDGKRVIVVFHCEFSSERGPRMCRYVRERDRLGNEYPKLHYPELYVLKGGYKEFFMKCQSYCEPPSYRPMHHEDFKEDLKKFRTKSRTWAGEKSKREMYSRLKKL
In words: Inhibition of human Cdc25A phosphatase activity. Put shortly: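 Recombinant human Cdc25A catalytic domain; phosphatase activity measured by dephosphorylation of 40 μM O-methylfluorescein monophosphate in 50 mM Tris–HCl pH 8.0, 100 mM NaCl, 1 mM dithiothreitol. IC50 taken as mean of two–five experiments, with standard deviation reported.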
The IC50 is the midpoint of a concentration-inhibition curve. Higher therefore signals lower potency. Regarding `CCCCCCCCCCCCN1C(=O)C(=O)c2ccccc21`, half-maximal inhibition (IC50) was put at 15 µM.

With `CC(C)CCC[C@@H](C)[C@H]1CCC2/C(=C/C(=O)O)CCC[C@@]21C` (stereo not given in full), the IC50 amounted to 12 µM.

`O=C(O)/C=C1/C(=O)N(CCCc2ccccc2)c2ccccc21` registered an IC50 of over 100 µM.

In turn, `CCCCCCN1C(=O)/C(=C\C(=O)O)c2ccccc21` yielded an IC50 of over 100 µM.

For the compound `CCCCCCCCCCN1C(=O)/C(=C\C(=O)O)c2ccccc21`, the half-maximal inhibitory concentration (IC50) was determined as 12 µM.

For the compound `CCCCCCCCCCCCN1C(=O)/C(=C\C(=O)O)c2ccccc21`, half-maximal inhibition (IC50) required 2.9 µM. This IC50 lies about 4.1-fold lower than the previous one.

With `CCCCCCCCCCCCCCN1C(=O)/C(=C\C(=O)O)c2ccccc21`, 1.7 µM corresponded to half-maximal inhibition (IC50).

Regarding `CCCCCCCCCCCCN1C(=O)/C(=C/C(=O)OC)c2ccccc21`, it took 37 µM to reach half-maximal inhibition (IC50).

In turn, `CCCCCCCCCCCCN1C(=O)C(CC(=O)O)c2ccccc21` (stereo not given) gave an IC50 of 50 µM.

In turn, `CCCCCCCCCCCCN1C(=O)/C(=N/O)c2ccccc21` yielded a concentration for half-maximal inhibition (IC50) of 33 µM.

For the compound `CCOCCOCCOCCN1C(=O)/C(=C/C(=O)O)c2ccccc21`, the half-maximal inhibitory concentration (IC50) is over 100 µM.

The compound `CCCCCCCCCCN1C(=O)/C(=C/C(=O)O)c2ccccc21` registered a 50% inhibitory concentration (IC50) of 13 µM. This counts as double-digit micromolar.

Turning to `CCCCCCCCCCCCN1C(=O)/C(=C/C(=O)O)c2ccccc21`, inhibition was half-maximal at 2.6 µM (IC50).

For the compound `CCCCCCCCCCCCCCN1C(=O)/C(=C/C(=O)O)c2ccccc21`, the concentration for half-maximal inhibition (IC50) was 2.3 µM.

Regarding `CCCCCCN1C(=O)/C(=C/C(=O)O)c2ccccc21`, the IC50 is over 100 µM.

With `CCCCCCCCCCCCCCCCN1C(=O)/C(=C/C(=O)O)c2ccccc21`, the IC50 is 1.9 µM.

Compound `CCCCCCCCN1C(=O)/C(=C\C(=O)O)c2ccccc21` returned an IC50 of 39 µM.

With `CCCCCCCCCCCCCCCCN1C(=O)/C(=C\C(=O)O)c2ccccc21`, the IC50 is 1.6 µM. Compared with the last compound, the IC50 is about 24-fold lower.

On to `CCCCCCCCCCCCn1cc(CC(=O)O)c2ccccc21`, for which the midpoint of inhibition, the IC50, lay at 8 µM.

`CCCCCCCCN1C(=O)/C(=C/C(=O)O)c2ccccc21`: inhibition was half-maximal at 78 µM (IC50).
